Experimental data: ChEMBL document CHEMBL1128231, “Amphoteric drugs. 3. Synthesis and antiallergic activity of 3-[(5,11-dihydro[1]benzoxepino[4,3-b]pyridin-11-ylidene)piperidino]propionic acid derivatives and related compounds” (J Med Chem, 1995)

What was measured:
[1] = system: Rattus norvegicus; assay: Antiallergic activity was evaluated by inhibitory effect on compound 48/80-induced lethality in rats at a dose 0.01 (mg/kg, po); type: functional
Method in brief: (§1)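 Male Wistar rats, 6 weeks old, fasted 24 h, n = 5. Survival beyond 2 h scored all-or-none; percent inhibition of lethality recorded at each oral dose.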

[2] = system: Rattus norvegicus; assay: Antiallergic activity was evaluated by inhibitory effect on 48/80-induced lethality in rats at a dose 0.1 (mg/kg, po); type: functional; method in brief: as §1
[3] = system: Rattus norvegicus; assay: Antiallergic activity was evaluated by inhibitory effect on 48/80-induced lethality in rats at a dose 1 (mg/kg, po); type: functional; method in brief: as §1
[4] = system: Mus musculus; assay: Tested for Hexobarbital-induced anesthesia in mice by measuring dose which produced 50% increase of the sleeping time upon oral administration; type: functional; conditions: read-out: ID50 (the source's name)
Method in brief: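 Male ICR mice (5 weeks, starved 20–24 h) dosed orally; 1 h later hexobarbital 80 mg/kg ip. Sleeping time = duration of loss of righting reflex; responders show >50% increase over controls. ID50 from number responding at each dose by Litchfield–Wilcoxon, with 95% confidence limits.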

[5] = molecular target: Histamine H1 receptor (Mus musculus) (UniProt P70174); assay: Ex vivo inhibition of [3H]mepyramine binding to mouse brain membrane H1 receptor after oral administration; type: functional, organism-based
Method in brief: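 Male ICR mice (6 weeks, starved 24 h) dosed orally with compound or vehicle; brain taken 1 h later and homogenized in 40 volumes 50 mM phosphate buffer pH 7.4. Membranes incubated with [3H]mepyramine (final 2 nM), 25 °C, 30 min; filtered, scintillation counted.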

[6] = Octanol-buffer partition coefficient determined by dividing its equilibrium organic concentration by its aqueous concentration; type: physicochemical; conditions: octanol/water
Method in brief: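 Sample dissolved at 10 µg/mL in Sørensen buffer pH 7.4; equal volumes buffer and 1-octanol shaken 24 h at 25 °C, centrifuged. Each phase quantified by HPLC (UV 254 nm, ODS column, 0.03 M phosphate pH 3.0–CH3CN 7:3). PCoct = organic/aqueous equilibrium concentration.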

[7] = system: Mus musculus; assay: Inhibitory effect on histamine-induced increase in vascular permeability in mice upon oral administration; type: functional
Method in brief: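 Male ICR mice (6 weeks, starved 20 h) dosed orally; 1 h later, under light ether, intradermal histamine dihydrochloride 2.5 µg/site plus saline after iv 0.2 mL 1% Evans blue. Killed 30 min later; extravasated dye extracted and assayed. ED50 from log-logit dose–percent inhibition, least squares, with 95% confidence limits.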

[8] = Selectivity as the ratio of ID50 value to that of ED50 value in mice.; type: functional
Method in brief: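 Ratio B/A: B = oral ID50 for ex vivo [3H]mepyramine binding in mouse brain membranes (1 h post-dose); A = oral ED50 against histamine-induced skin vascular permeability in mice.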

[9] = system: Cavia porcellus; assay: Histamine induced in lethality in guinea pigs at 8 hr after oral dose of 0.02 mg/kg; type: functional
Method in brief: (§2)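 Male Hartley guinea pigs, 6 weeks old, fasted 24 h, n = 10, dosed orally. Eight hours later histamine dihydrochloride given iv at a lethal dose of 1 mg/kg. Survival beyond 30 min scored all-or-none; percent inhibition of lethality reported.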

[10] = system: Rattus norvegicus; assay: Antiallergic activity was evaluated by inhibitory effect on compound 48/80-induced lethality in rats at a dose 10 (mg/kg, po); type: functional; method in brief: as §1
[11] = species: Cavia porcellus; assay: animal or person; conditions: po, 8 h, read-out: Inhibition
[12] = system: Cavia porcellus; assay: Histamine induced in lethality in guinea pigs at 8 hr after oral dose of 0.3 mg/kg; type: functional; method in brief: as §2

Sequence of Histamine H1 receptor (Mus musculus) (P70174 whole entry): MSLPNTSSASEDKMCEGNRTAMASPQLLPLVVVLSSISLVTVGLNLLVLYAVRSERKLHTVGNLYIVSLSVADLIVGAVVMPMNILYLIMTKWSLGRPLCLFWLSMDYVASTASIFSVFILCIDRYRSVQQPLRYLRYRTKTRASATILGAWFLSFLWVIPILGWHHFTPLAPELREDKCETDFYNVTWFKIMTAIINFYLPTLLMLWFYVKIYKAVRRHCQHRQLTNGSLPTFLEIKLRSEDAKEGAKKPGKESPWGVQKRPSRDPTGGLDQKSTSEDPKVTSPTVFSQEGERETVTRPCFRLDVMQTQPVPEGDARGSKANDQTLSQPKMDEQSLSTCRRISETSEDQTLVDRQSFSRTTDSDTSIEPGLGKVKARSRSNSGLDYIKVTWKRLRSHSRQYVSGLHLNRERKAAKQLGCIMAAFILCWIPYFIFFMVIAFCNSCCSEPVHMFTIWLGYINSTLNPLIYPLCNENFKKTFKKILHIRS

| Compound | Inhibition [1] [%] | Inhibition [2] [%] | Inhibition [3] [%] | ID50 [5] [mg/kg] | ED50 [7] [mg/kg] | Selectivity [8] | Inhibition [10] [%] | also measured |
| --- | --- | --- | --- | --- | --- | --- | --- | --- |
| O=C(O)CCN1CCC(=C2c3ccc(Cl)cc3OCc3ncccc32)CC1 | 40 | 80 | 100 |  |  |  |  |  |
| O=C(O)CCN1CCC(=C2c3cc(Cl)ccc3OCc3cccnc32)CC1 |  | 0 | 100 |  |  |  |  |  |
| O=C(O)CCN1CCC(=C2c3ccccc3OCc3ncccc32)CC1 | 0 | 40 | 100 | 3.4 | 0.01 | 340 |  | ED50 [4]: > 100 mg/kg; PCoct [6]: 0.56 |
| COc1ccc2c(c1)OCc1ncccc1C2=C1CCN(CCC(=O)O)CC1 | 0 | 40 | 100 |  |  |  |  |  |
| CN1CCC(=C2c3ccccc3CC(=O)c3sccc32)CC1 [KETOTIFEN] |  |  |  | 0.65 | 0.23 | 2.8 |  | inhibition in vivo at 0.02 mg/kg [9]: 10% |
| O=C(O)CCN1CCC(=C2c3cc([N+](=O)[O-])ccc3OCc3cccnc32)CC1 |  | 0 | 20 |  |  |  | 80 |  |
| Cc1ccc(/C(=C\CN2CCCC2)c2cccc(/C=C/C(=O)O)n2)cc1 [ACRIVASTINE] |  |  |  | > 300 | 0.63 | >480 |  | inhibition in vivo at 0.16 mg/kg [11]: 0%; ED50 [10]: 3.3 mg/kg |
| CN1CCC(=C2c3ccccc3COc3ccccc32)CC1 |  | 0 | 60 | 0.77 | 0.035 | 22 | 100 | ED50 [4]: 0.73 mg/kg |
| O=C(O)CCN1CCC(=C2c3cc(F)ccc3OCc3cccnc32)CC1 |  | 0 | 20 |  |  |  | 100 |  |
| O=C(O)CCN1CCC(=C2c3cc(F)ccc3OCc3ncccc32)CC1 | 0 | 60 | 100 |  |  |  |  |  |
| CC(=O)c1ccc2c(c1)C(=C1CCN(CCC(=O)O)CC1)c1ncccc1CO2 |  | 0 | 20 |  |  |  | 100 |  |
| COc1ccc2c(c1)C(=C1CCN(CCC(=O)O)CC1)c1ncccc1CO2 | 0 | 20 | 60 |  |  |  | 80 |  |
| O=C(O)CCN1CCC(=C2c3ccc(Br)cc3OCc3cccnc32)CC1 | 0 | 40 | 60 |  |  |  | 100 |  |
| CC(CN1CCC(=C2c3ccc(F)cc3OCc3cccnc32)CC1)C(=O)O (configuration not stated) | 20 | 60 | 100 | 2.3 | 0.011 | 210 |  |  |
| O=C(O)CCN1CCC(=C2c3cccc(Cl)c3OCc3cccnc32)CC1 |  | 0 | 60 |  |  |  | 100 |  |
| CCOC(=O)N1CCC(=C2c3ccc(Cl)cc3CCc3cccnc32)CC1 [LORATADINE] |  |  |  |  | 0.21 |  |  | inhibition in vivo at 0.3 mg/kg [12]: 80% |

| Compound | Inhibition [1] [%] | Inhibition [2] [%] | Inhibition [3] [%] | ID50 [5] [mg/kg] | ED50 [7] [mg/kg] | Selectivity [8] | Inhibition [10] [%] | also measured |
| --- | --- | --- | --- | --- | --- | --- | --- | --- |
| CC(CC(=O)O)N1CCC(=C2c3ccc(F)cc3OCc3cccnc32)CC1 (configuration not stated) |  |  | 0 |  |  |  | 100 |  |
| O=C(O)CCN1CCC(=C2c3cccc(F)c3OCc3cccnc32)CC1 | 0 | 20 | 100 |  |  |  |  |  |
| O=C(O)CCN1CCC(=C2c3ccccc3OCc3cccnc32)CC1 |  | 0 | 100 | 19 | 0.012 | 1600 |  | ED50 [4]: > 100 mg/kg; PCoct [6]: 0.52 |
| CN1CCC(=C2c3ccccc3OCc3cccnc32)CC1 |  | 0 | 100 | 0.2 | 0.011 | 18 |  | ED50 [4]: > 100 mg/kg; PCoct [6]: 28.4 |
| O=C(O)CCN1CCC(=C2c3ccccc3COc3ccccc32)CC1 | 20 | 60 | 100 | 0.062 | 0.0038 | 16 |  | ED50 [4]: 16 mg/kg; PCoct [6]: 9.66 |
| COc1ccc2c(c1)OCc1cccnc1C2=C1CCN(CCC(=O)O)CC1 |  | 0 | 20 |  |  |  | 100 |  |
| O=C(O)CCN1CCC(=C2c3ccc(Cl)cc3OCc3cccnc32)CC1 |  | 0 | 80 |  |  |  | 100 |  |
| CN1CCC(=C2c3ccccc3OCc3ncccc32)CC1 |  | 0 | 100 | 0.49 | 0.025 | 20 |  | ED50 [4]: 9.9 mg/kg; PCoct [6]: 54.3 |
| CC(CN1CCC(=C2c3ccc(F)cc3OCc3ncccc32)CC1)C(=O)O (configuration not stated) | 20 | 100 |  |  |  |  |  |  |
| O=C(O)CCN1CCC(=C2c3ccc(F)cc3OCc3ncccc32)CC1 | 40 | 100 |  | 2.5 | 0.0037 | 680 |  | inhibition in vivo at 0.3 mg/kg [12]: 60%; ED50 [10]: 0.034 mg/kg |
| O=C(O)CCN1CCC(=C2c3cccc([N+](=O)[O-])c3OCc3cccnc32)CC1 |  |  | 0 |  |  |  | 60 |  |
| Cc1ccc2c(c1)OCc1cccnc1C2=C1CCN(CCC(=O)O)CC1 | 0 | 20 | 40 |  |  |  | 100 |  |
| O=C(O)CCN1CCC(=C2c3ccc(F)cc3OCc3cccnc32)CC1 | 0 | 40 | 100 | 14 | 0.025 | 560 |  | inhibition in vivo at 0.3 mg/kg [12]: 90%; ED50 [10]: 0.29 mg/kg |
| O=C(O)CCN1CCC(=C2c3cc(C(=O)O)ccc3OCc3cccnc32)CC1 |  |  | 0 |  |  |  | 20 |  |
| Cc1ccc2c(c1)OCc1ncccc1C2=C1CCN(CCC(=O)O)CC1 | 0 | 20 | 60 |  |  |  | 100 |  |
